From ChEMBL document CHEMBL1146451, “Spirostanol and furostanol glycosides from the fresh tubers of Polianthes tuberosa” (J Nat Prod, 2004)
Values after ≈ are worked out from the molar mass of the structure shown.

System: HeLa
Assay: Cytotoxicity against human HeLa cells after 72 hrs by MTT assay
Format: functional, cell-based
Outline: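 HeLa cells seeded at 2 × 10^4 cells/mL in RPMI 1640, preincubated 12 h at 37 °C in 5% CO2/air. Samples added in DMSO to final 25, 20, 15, 10, 5, 2.5, 1.25, 0.80 µg/mL; DMSO alone in control wells.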

Row | Compound | IC50
1 | C[C@@H]1CC[C@@]2(OC1)O[C@H]1C[C@H]3[C@@H]4CC[C@H]5C[C@@H](O[C@@H]6O[C@H](CO)[C@H](O[C@@H]7O[C@H](CO)[C@@H](O)[C@H](O[C@@H]8OC[C@@H](O)[C@H](O)[C@H]8O)[C@H]7O[C@@H]7O[C@H](CO)[C@@H](O)[C@H](O[C@@H]8OC[C@@H](O)[C@H](O)[C@H]8O)[C@H]7O)[C@H](O)[C@H]6O)CC[C@]5(C)[C@H]4CC(=O)[C@]3(C)[C@H]1[C@@H]2C | 4.02 µg/mL (≈ 3.4 µM)
2 | C[C@H](CC[C@@]1(O)O[C@H]2C[C@H]3[C@@H]4CC[C@H]5C[C@@H](O[C@@H]6O[C@H](CO)[C@H](O[C@@H]7O[C@H](CO)[C@@H](O)[C@H](O[C@@H]8OC[C@@H](O)[C@H](O)[C@H]8O)[C@H]7O[C@@H]7O[C@H](CO)[C@@H](O)[C@H](O)[C@H]7O)[C@H](O)[C@H]6O)CC[C@]5(C)[C@H]4CC(=O)[C@]3(C)[C@H]2[C@@H]1C)CO[C@@H]1O[C@H](CO)[C@@H](O)[C@H](O)[C@H]1O [POLIANTHOSIDE D] | 7.86 µg/mL (≈ 6.39 µM)
3 | C[C@H](CC[C@@]1(O)O[C@H]2C[C@H]3[C@@H]4CC[C@H]5C[C@@H](O[C@@H]6O[C@H](CO)[C@H](O[C@@H]7O[C@H](CO)[C@@H](O)[C@H](O[C@@H]8OC[C@@H](O)[C@H](O)[C@H]8O)[C@H]7O[C@@H]7O[C@H](CO)[C@@H](O)[C@H](O[C@@H]8OC[C@@H](O)[C@H](O)[C@H]8O)[C@H]7O)[C@H](O)[C@H]6O)CC[C@]5(C)[C@H]4CC[C@]3(C)[C@H]2[C@@H]1C)CO[C@@H]1O[C@H](CO)[C@@H](O)[C@H](O)[C@H]1O [POLIANTHOSIDE F] | 20 µg/mL (≈ 14.8 µM)
4 | C[C@H](CC[C@@]1(O)O[C@H]2C[C@H]3[C@@H]4CC[C@H]5C[C@@H](O[C@@H]6O[C@H](CO)[C@H](O[C@@H]7O[C@H](CO)[C@@H](O)[C@H](O[C@@H]8O[C@H](CO)[C@@H](O)[C@H](O)[C@H]8O)[C@H]7O[C@@H]7O[C@H](CO)[C@@H](O)[C@H](O[C@@H]8OC[C@@H](O)[C@H](O)[C@H]8O)[C@H]7O)[C@H](O)[C@H]6O)CC[C@]5(C)[C@H]4CC[C@]3(C)[C@H]2[C@@H]1C)CO[C@@H]1O[C@H](CO)[C@@H](O)[C@H](O)[C@H]1O [POLIANTHOSIDE G] | 5.36 µg/mL (≈ 3.89 µM)
5 | C[C@@H]1CC[C@@]2(OC1)O[C@H]1C[C@H]3[C@@H]4C[C@H](O)[C@H]5C[C@@H](O[C@@H]6O[C@H](CO)[C@H](O[C@@H]7O[C@H](CO)[C@@H](O)[C@H](O[C@@H]8OC[C@@H](O)[C@H](O)[C@H]8O)[C@H]7O[C@@H]7O[C@H](CO)[C@@H](O)[C@H](O[C@@H]8OC[C@@H](O)[C@H](O)[C@H]8O)[C@H]7O)[C@H](O)[C@H]6O)CC[C@]5(C)[C@H]4CC[C@]3(C)[C@H]1[C@@H]2C | 7.5 µg/mL (≈ 6.34 µM)
6 | C[C@@H]1CC[C@@]2(OC1)O[C@H]1C[C@H]3[C@@H]4CC[C@H]5C[C@@H](O[C@@H]6O[C@H](CO)[C@H](O[C@@H]7O[C@H](CO)[C@@H](O)[C@H](O[C@@H]8O[C@H](CO)[C@@H](O)[C@H](O)[C@H]8O)[C@H]7O[C@@H]7O[C@H](CO)[C@@H](O)[C@H](O[C@@H]8OC[C@@H](O)[C@H](O)[C@H]8O)[C@H]7O)[C@H](O)[C@H]6O)CC[C@]5(C)[C@H]4CC(=O)[C@]3(C)[C@H]1[C@@H]2C [AGAMENOSIDE F] | 5.1 µg/mL (≈ 4.21 µM)
7 | C[C@H](CC[C@@]1(O)O[C@H]2C[C@H]3[C@@H]4CC[C@H]5C[C@@H](O[C@@H]6O[C@H](CO)[C@H](O[C@@H]7O[C@H](CO)[C@@H](O)[C@H](O[C@@H]8OC[C@@H](O)[C@H](O)[C@H]8O)[C@H]7O[C@@H]7O[C@H](CO)[C@@H](O)[C@H](O[C@@H]8OC[C@@H](O)[C@H](O)[C@H]8O)[C@H]7O)[C@H](O)[C@H]6O)CC[C@]5(C)[C@H]4CC(=O)[C@]3(C)[C@H]2[C@@H]1C)CO[C@@H]1O[C@H](CO)[C@@H](O)[C@H](O)[C@H]1O [POLIANTHOSIDE E] | 5.21 µg/mL (≈ 3.83 µM)
8 | C[C@@H]1CC[C@@]2(OC1)O[C@H]1C[C@H]3[C@@H]4CC[C@H]5C[C@@H](O[C@@H]6O[C@H](CO)[C@H](O[C@@H]7O[C@H](CO)[C@@H](O)[C@H](O[C@@H]8OC[C@@H](O)[C@H](O)[C@H]8O)[C@H]7O[C@@H]7O[C@H](CO)[C@@H](O)[C@H](O)[C@H]7O)[C@H](O)[C@H]6O)CC[C@]5(C)[C@H]4CC(=O)[C@]3(C)[C@H]1[C@@H]2C | 8.17 µg/mL (≈ 7.79 µM)
9 | C[C@@H]1CC[C@@]2(OC1)O[C@H]1C[C@H]3[C@@H]4CC[C@H]5C[C@@H](O[C@@H]6O[C@H](CO)[C@H](O[C@@H]7O[C@H](CO)[C@@H](O)[C@H](O[C@@H]8OC[C@@H](O)[C@H](O)[C@H]8O)[C@H]7O[C@@H]7O[C@H](CO)[C@@H](O)[C@H](O[C@@H]8OC[C@@H](O)[C@H](O)[C@H]8O)[C@H]7O)[C@H](O)[C@H]6O)CC[C@]5(C)[C@H]4CC[C@]3(C)[C@H]1[C@@H]2C | 7.2 µg/mL (≈ 6.17 µM)
10 | C[C@H](CC[C@@]1(O)O[C@H]2C[C@H]3[C@@H]4CC[C@H]5C[C@@H](O[C@@H]6O[C@H](CO)[C@H](O[C@@H]7O[C@H](CO)[C@@H](O)[C@H](O[C@@H]8OC[C@@H](O)[C@H](O)[C@H]8O)[C@H]7O[C@@H]7O[C@H](CO)[C@@H](O)[C@H](O)[C@H]7O)[C@H](O)[C@H]6O)CC[C@]5(C)[C@H]4CC[C@]3(C)[C@H]2[C@@H]1C)CO[C@@H]1O[C@H](CO)[C@@H](O)[C@H](O)[C@H]1O | 18.8 µg/mL (≈ 15.5 µM)
11 | C[C@@H]1CC[C@@]2(OC1)O[C@H]1C[C@H]3[C@@H]4CC[C@H]5C[C@@H](O[C@@H]6O[C@H](CO)[C@H](O[C@@H]7O[C@H](CO)[C@@H](O)[C@H](O[C@@H]8O[C@H](CO)[C@@H](O)[C@H](O)[C@H]8O)[C@H]7O[C@@H]7O[C@H](CO)[C@@H](O)[C@H](O[C@@H]8O[C@H](CO)[C@@H](O)[C@H](O)[C@H]8O)[C@H]7O)[C@H](O)[C@H]6O)CC[C@]5(C)[C@H]4CC[C@]3(C)[C@H]1[C@@H]2C [POLIANTHOSIDE C] | > 20 µg/mL
12 | C[C@@H]1CC[C@@]2(OC1)O[C@H]1C[C@H]3[C@@H]4CC[C@H]5C[C@@H](O[C@@H]6O[C@H](CO)[C@H](O[C@@H]7O[C@H](CO)[C@@H](O)[C@H](O)[C@H]7O[C@@H]7O[C@H](CO)[C@@H](O)[C@H](O)[C@H]7O)[C@H](O)[C@H]6O)CC[C@]5(C)[C@H]4CC(=O)[C@]3(C)[C@H]1[C@@H]2C | 8.61 µg/mL (≈ 9.39 µM)
13 | C[C@@H]1CC[C@@]2(OC1)O[C@H]1C[C@H]3[C@@H]4CC[C@H]5C[C@@H](O[C@@H]6O[C@H](CO)[C@H](O[C@@H]7O[C@H](CO)[C@@H](O)[C@H](O[C@@H]8O[C@H](CO)[C@@H](O)[C@H](O)[C@H]8O)[C@H]7O[C@@H]7O[C@H](CO)[C@@H](O)[C@H](O[C@@H]8OC[C@@H](O)[C@H](O)[C@H]8O)[C@H]7O)[C@H](O)[C@H]6O)CC[C@]5(C)[C@H]4CC[C@]3(C)[C@H]1[C@@H]2C [POLIANTHOSIDE B] | > 20 µg/mL
